Bioassay records: PubChem BioAssay, several laboratories
Hits are enriched below; roughly 2.9% of the tested compounds scored in any of these assays.
SENP8 block-1 – blocks the human protease SENP8 | Q96LD8 | purified SENP8, Z-RLRGG-aminoluciferin cleavage, luminescence | hit rate 1.2% among 330,000 | inhibition, % at 10 µM; in the data active = inhibition above about 50%
Target sequence (Q96LD8 whole entry, looked up): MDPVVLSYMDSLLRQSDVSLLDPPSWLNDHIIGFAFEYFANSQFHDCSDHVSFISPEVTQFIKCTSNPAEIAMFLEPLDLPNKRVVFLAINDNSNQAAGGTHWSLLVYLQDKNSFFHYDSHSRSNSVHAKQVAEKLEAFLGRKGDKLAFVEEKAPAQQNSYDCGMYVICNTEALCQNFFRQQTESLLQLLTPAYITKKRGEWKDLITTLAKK
SENP7 block – blocks the human protease SENP7. Q9BQF6. recombinant SENP7, Z-RLRGG-aminoluciferin luminescence, 40 min. inhibition, % at 5 µM. hit rate 1.5% among 330,000;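 active = inhibition above about 50% at the single test dose, limit read from the data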
HSP90 inh – HSP90 refolding inhibition in rabbit reticulocyte lysate; hit rate 0.91% among 290,000; luciferase refolding luminescence, 3 h; inhibition, % at 5.6 µM;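 active = inhibition above the screen-wide mean plus 3 SD, computed separately per campaign, cut at about 16% in these data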;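 also: inhibitors lower the luminescence because luciferase stays unfolded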
SENP1 FRET inh – blocks the human SENP1 SUMO protease catalytic domain; recombinant SENP1 catalytic domain, CyPet-SUMO1-YPet FRET cleavage; inhibition, % at 10 µM; hit rate 0.21% among 360,000;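 active = inhibition at least 30% at 10 µM, raw YFP signal under a set limit, fluorescence ratio 0.5 to 1.5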
Target sequence (Q9P0U3 419-644 limits assumed): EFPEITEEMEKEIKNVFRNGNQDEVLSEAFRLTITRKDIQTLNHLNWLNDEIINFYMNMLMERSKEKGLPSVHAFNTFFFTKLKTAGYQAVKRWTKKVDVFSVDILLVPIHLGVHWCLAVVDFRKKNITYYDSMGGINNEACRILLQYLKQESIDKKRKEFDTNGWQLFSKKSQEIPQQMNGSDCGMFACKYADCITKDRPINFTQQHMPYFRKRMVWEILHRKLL
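Material – human SENP1 catalytic domain · Input – SENP1 enzyme, 20 pM final · Compound dosing – single concentration of 10 µM compound, 0.5% DMSO final · Timing – enzyme reaction for 50 min at room temperature, dark · Measured by – FRET fluorescence in CFP and YFP emission channels · Control set – no-enzyme wells low, DMSO-plus-enzyme wells high control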
SENP8 block-2 – SENP8 (human) protease inhibition; Q96LD8; recombinant SENP8, Nedd8 substrate fluorescence; inhibition, % at 20 µM; hit rate 0.64% among 360,000; AID 602440; in the data active = inhibition mostly above about 40%, no sharp cut-off; inactive = mostly below about 27%
SENP6 inh – blocks the human protease SENP6; Q9GZR1; Recombinant SENP6 catalytic domain, aminoluciferin luminescence; inhibition, % at 10 µM; hit rate 1.8% among 330,000;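 active = inhibition above about 50% at the single tested dose, limit read from the data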
HSP90 confirm – HSP90 inhibition, confirmation assay; shares compounds with HSP90 inh; rabbit reticulocyte lysate, luciferase refolding luminescence, 3 h; inhibition, % at 5.9 µM; hit rate 64% among 2,300; AID 1846; in the data active = inhibition above about 18%
luciferase ctr – firefly luciferase inhibition, HSP90 counter-screen; AID 1847; inhibition, % at 5.9 µM; shares compounds with HSP90 inh; purified native firefly luciferase, luminescence; hit rate 48% among 2,300;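 active = inhibition above the mean inhibition of all tested sample wells plus 3 SD, cut at about 10% in these data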
Numbers stand for hits; i = inactive; nt = no result given.

SMILES	SENP8 block-1	SENP7 block	HSP90 inh	SENP1 FRET inh	SENP8 block-2	SENP6 inh	HSP90 confirm	luciferase ctr
Cc1ccccc1N1Cc2ccccc2C1=O	nt	nt	nt	i	i	nt	nt	nt
Cc1cc(/C=C2/NC(=O)N(c3ccccc3)C2=O)c(C)n1-c1cccnc1	i	i	i	i	i	i	nt	nt
Cc1cccc(N(O)C(=O)Nc2cccc(Cl)c2)c1	i	i	26	i	i	i	62	i
CC(C)CNC(=O)c1cc(-c2ccc3c(c2)OCO3)on1	i	i	31.1	i	i	i	37.8	24.2
Cc1cc(Br)ccc1NC(=O)CN(C)C(=O)C1CCN(C(=O)c2ccc(Cl)cc2)CC1	nt	nt	nt	i	i	nt	nt	nt
O=C(CN1C(=O)NC2(CCCCC2)C1=O)N1CCN(S(=O)(=O)/C=C/c2ccccc2)CC1	i	i	nt	i	i	i	nt	nt
CCOc1ccccc1N1CC(C(=O)Nc2cc(Cl)ccc2-n2cncn2)CC1=O (stereo not given)	i	i	nt	i	i	i	nt	nt
Cc1ccsc1C(=O)N1CCC1(C)C(=O)NCCC#N (stereo not given)	nt	nt	nt	i	i	nt	nt	nt
COc1ccccc1C(=O)OCc1c(-c2ccccc2)ncc2ccccc12	i	i	nt	i	i	i	nt	nt
O=C(CSc1nc2ccccc2s1)N/N=C/c1ccccc1C(=O)O	i	i	17.5	i	i	i	i	i
O=C(CC1CS(=O)(=O)CC1CC(=O)Nc1ccc2c(c1)OCCO2)Nc1ccc2c(c1)OCCO2 (stereo not given)	i	i	59	i	i	i	68	62
Cc1ccc(-c2csc(NC(=O)CSc3nnc4c(n3)[nH]c3ccccc34)n2)cc1	nt	nt	i	i	i	nt	nt	nt
S=C(N/N=C1\CCc2ccccc21)NC1CCCCC1	i	i	26	i	i	i	34	i
CCOc1ccc(Cl)cc1-c1cc(C(=O)NCc2cccc(C(F)(F)F)c2)[nH]n1	nt	nt	nt	i	i	nt	nt	nt
COc1cccc(/C=N/NC(=O)C(=O)N/N=C/c2cccc(OC)c2O)c1O	nt	nt	i	i	i	nt	nt	nt
O=C(O)c1ccc(N/N=C/c2cc3ccccc3nc2Cl)cc1	i	i	27.7	i	i	i	i	i
COc1ccc(C(=O)Oc2ccc[nH]c2=O)cc1	i	i	i	i	i	i	nt	nt
COc1ccc(-c2cc(=O)[nH][nH]2)cc1OC	i	i	34	i	i	i	i	i
Cc1nn(C)c(Cl)c1C(=O)NCC(=O)Nc1ccc(C(C)C)cc1	i	i	i	i	i	i	nt	nt
Cc1[nH]n(-c2ccccc2)c(=O)c1N=Nc1ccc(C(=O)O)cc1	i	i	36.0	i	i	i	33.9	i
COc1ccccc1C(NC(C)=O)c1cc(Cl)c2cccnc2c1O (stereo not given)	i	i	24	i	i	i	i	i
Cc1nnc(SCC(=O)OC2CC(C)CCC2C(C)C)[nH]c1=O (stereo not given)	i	i	i	i	i	i	nt	nt
Clc1ccc(-c2cc(CSc3ccccc3)on2)cc1	i	i	i	i	i	i	nt	nt
CCn1cc(C(=O)NC2CCc3ccccc32)c(=O)c2ccc(C)nc21 (stereo not given)	nt	nt	27	nt	nt	nt	i	i
C/C(=N\Nc1ccc(Cl)c(C(=O)O)c1)c1ccc(Br)s1	i	i	21.8	i	i	i	i	i
SMILES	SENP8 block-1	SENP7 block	HSP90 inh	SENP1 FRET inh	SENP8 block-2	SENP6 inh	HSP90 confirm	luciferase ctr
COC(=O)[C@@H](c1ccccc1)N(C)S(=O)(=O)c1cccc(S(=O)(=O)N(C)[C@@H](C(=O)OC)c2ccccc2)c1	i	i	22.1	i	i	i	i	i
COc1ccc(NC(=O)CS(=O)CC(=O)Nc2cccnc2)cc1 (stereo not given)	i	i	i	i	i	i	nt	nt
CC(C)NC(=O)C1C(c2ccc(C(F)(F)F)cc2)=Nc2ccccc2N1C(=O)c1cccc(C(F)(F)F)c1 (stereo not given)	nt	nt	nt	i	i	nt	nt	nt
O=C(Nc1cccc(-c2cn3c(n2)SCC3)c1)c1ccc2ccccc2n1	i	i	50	i	i	i	31	i
Cc1ccccc1CN1CCN(c2nc3ccccc3s2)CC1	i	i	i	i	i	i	nt	nt
COc1ccc(NC(=O)c2ccc(COCC(F)(F)C(F)F)cc2)cc1	i	i	18.9	i	i	i	i	i
Cc1ccc(OCC(=O)NC(=S)Nc2ccccn2)c(Br)c1	i	i	72.5	i	i	i	80.4	79.4
Cn1c(SCC(=O)OC2CCCCC2)nnc1-c1ccco1	i	i	22	i	i	i	i	i
CC(c1nc2ccccc2n1Cc1ccccc1)N1CCCCC1 (stereo not given)	i	i	i	i	i	i	nt	nt
O=C(Nc1ccc(N2CCOCC2)cc1)c1cnccn1	i	i	46	i	i	i	67	44
N/C(=N\OC(=O)c1ccccc1)c1ccncc1	i	i	i	i	i	i	nt	nt
COc1ccc(/C=N/Nc2cc(OC)ncn2)cc1	nt	nt	18	i	i	nt	31	26
CCOC(=O)/C=C(\C)Sc1cc(=O)oc2ccccc12	i	i	i	i	i	i	nt	nt
CCc1ccc(/C=C2\SC(N3CCCC3)=NC2=O)cc1	i	i	26	i	i	i	i	12
OC(CC#CCN1CCCC1)(c1ccccc1)c1ccccc1	i	i	i	i	i	i	nt	nt
Cc1ccc(C2=NCN(c3ccc(C(=O)O)cc3)C(=S)N2)cc1	i	i	22	nt	nt	i	18	i
COc1ccc(CCNC(=O)COc2ncnc3ccccc23)cc1OC	i	i	62.3	i	i	i	i	i
O=C(Nc1nc2ccccc2s1)c1c(F)cccc1Cl	i	i	i	i	i	i	nt	nt
CC(NC(=O)CCc1ccccc1)c1cc2c(cc1Cl)OCCO2 (stereo not given)	i	i	i	i	i	i	nt	nt
CCc1ccc2nc(N(CCN(C)C)C(=O)c3ccc4ncsc4c3)sc2c1	i	i	28	i	i	i	23	19
O=C(CCCc1ccccc1)Nc1ccc2c(c1)OCCO2	i	i	26	i	i	i	32	29
COCCNc1c(-c2cc3ccc(C)c(C)c3[nH]c2=O)nc2ccccn12	i	i	21	i	i	i	i	i
C/C(=N\Nc1ccccn1)c1ccc(S(=O)(=O)NCc2ccco2)cc1	i	i	i	i	i	i	nt	nt
CN(C(=O)C1CCC(=O)N(Cc2ccccc2F)C1)C1CCOCC1 (stereo not given)	i	i	i	i	i	i	nt	nt
O=C(/C=C/c1cnc2ccccc2n1)NC12CC3CC(CC(C3)C1)C2	i	i	28	i	i	i	44	32
COc1ccccc1Nc1nc(-c2sc(NC(=O)c3cccc(Cl)c3)nc2C)cs1	i	i	66.0	nt	nt	i	60.9	i
Cc1ccc(-n2nc3c(c2NC(=O)CC(C)C)CS(=O)(=O)C3)cc1	i	i	i	i	i	i	nt	nt
CC(C)CNC(=O)COCc1cc(-c2ccc3c(c2)OCO3)on1	i	i	i	i	i	i	nt	nt
